For one data set, the system named is Blood. Put plainly: Inhibition of LPS-induced TNFalpha production in human whole blood. The data set is classed as functional, tissue-based.
A short description of data set [1]: AUC in beagle dog at 1 mg/kg, po. The data set is classed as ADME, organism-based, Canis lupus familiaris. Also on record: dose 1 mg/kg, route oral. The conditions noted are these: plasma. Summed up: (§1)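 Beagle dogs dosed 1 mg/kg iv or 1 mg/kg po; pharmacokinetic parameters reported as mean values of n = 2 animals.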
The nature of data set [2]: AUC in Wistar rat at 1 mg/kg, iv. Format: ADME, organism-based. Also noted: dose 1 mg/kg, route intravenous. The conditions noted are these: plasma. Summed up: (§2)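 Wistar rats, single dose either iv 1 mg/kg in 40% PEG + 0.4% HCl 1 N, or oral 10 mg/kg in 0.5% methylcellulose + 0.1% Tween 80; plasma PK parameters reported as mean values (n = 2).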
Data set [3] can be described thus: Oral bioavailability in Wistar rat at 10 mg/kg. Format: ADME, organism-based. The conditions noted are these: in vivo. Summed up:
as §2

A short description of data set [4]: Oral bioavailability in beagle dog at 1 mg/kg. The data set is classed as ADME, organism-based, Canis lupus familiaris. The conditions noted are these: in vivo. In a few lines: as §1
Data set [5] can be described thus: Passive permeability from basolateral to apical side in human Caco2 cells at 12.5 uM. Format: ADME, cell-based. The conditions noted are these: Caco-2, read-out: permeability. In a few lines:
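Caco-2 monolayer, test compound 12.5 µM; passive apparent permeability measured in both AB and BA directions, reported in 10^-6 cm/s.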
In general terms: Caco-2 cells form a polarised layer with tight junctions and transporters.

Data set [6] in a line: Protein binding in rat plasma. Format: ADME, cell-free. The conditions noted are these: read-out: PPB (converted).
Data set [7] deals with Rattus norvegicus. Put plainly: Inhibition of TNFalpha release in rat LPS-induced endotoxemia model dosed orally 1 hr prior to LPS challenge and measured 1.5 hrs post LPS challenge. The conditions noted are these: po. Format: functional. Summed up: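 Rats given compound orally 1 h before LPS challenge to induce endotoxemia; plasma TNFα quantified 1.5 h after LPS, at peak TNF production.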

Data set [8] deals with CHO. Description: Cytotoxicity against CHO cells at 200 uM. The conditions noted are these: chinese hamster. Format: cell-based, Cricetulus griseus.
Data set [9] in a line: Protein binding in human plasma. The data set is classed as ADME, cell-free. The conditions noted are these: read-out: PPB (converted).
Data set [10] has as its system CHO. Put plainly: Toxicity against CHO cells. The data set is classed as cell-based, Cricetulus griseus. The conditions noted are these: chinese hamster.
The subject of data set [11] is Rattus norvegicus. Put plainly: Antiarthritic effect in rat adjuvant-induced arthritis model assessed as inhibition of right paw edema at 3 mg/kg, po dosed daily during last 10 days of test. The conditions noted are these: 240 h. Format: functional. In a few lines:
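Arthritis induced by complete Freund's adjuvant injected into left hind paw; oral compound daily over final 10 days of protocol; right (non-injected) paw volume monitored, result as % inhibition of oedema.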

A further data set deals with Cytochrome P450 2C9 (Homo sapiens, UniProt P11712). Description: Inhibition of CYP2C9 at < 25 uM. The data set is classed as ADME.
Cytochrome P450 2C9, sequence (P11712 whole entry): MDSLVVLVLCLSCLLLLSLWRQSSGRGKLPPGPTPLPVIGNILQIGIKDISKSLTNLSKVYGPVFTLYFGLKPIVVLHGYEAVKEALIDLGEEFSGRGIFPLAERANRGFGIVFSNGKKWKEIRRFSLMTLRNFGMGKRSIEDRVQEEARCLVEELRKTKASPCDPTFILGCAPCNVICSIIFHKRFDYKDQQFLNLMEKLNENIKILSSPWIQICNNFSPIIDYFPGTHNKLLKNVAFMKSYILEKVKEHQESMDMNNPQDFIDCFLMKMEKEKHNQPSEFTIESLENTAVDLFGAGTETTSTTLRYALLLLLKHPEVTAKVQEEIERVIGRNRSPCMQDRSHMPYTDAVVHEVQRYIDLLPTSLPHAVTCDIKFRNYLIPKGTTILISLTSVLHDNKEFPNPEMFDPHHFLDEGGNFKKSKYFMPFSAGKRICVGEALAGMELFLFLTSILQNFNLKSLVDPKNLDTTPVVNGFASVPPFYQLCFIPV
Data set [12] can be described thus: Cmax in beagle dog at 1 mg/kg, po. Also on record: dose 1 mg/kg, route oral. Format: ADME, organism-based, Canis lupus familiaris. The conditions noted are these: in vivo. In a few lines: as §1
A further data set addresses Cytochrome P450 3A4 (Homo sapiens, UniProt P08684). Description: Inhibition of CYP3A4 at < 25 uM. Format: ADME.
For another data set, the target named is T1, Cytochrome P450 1A2 (Homo sapiens, UniProt P05177).
T1 sequence (P05177 whole entry): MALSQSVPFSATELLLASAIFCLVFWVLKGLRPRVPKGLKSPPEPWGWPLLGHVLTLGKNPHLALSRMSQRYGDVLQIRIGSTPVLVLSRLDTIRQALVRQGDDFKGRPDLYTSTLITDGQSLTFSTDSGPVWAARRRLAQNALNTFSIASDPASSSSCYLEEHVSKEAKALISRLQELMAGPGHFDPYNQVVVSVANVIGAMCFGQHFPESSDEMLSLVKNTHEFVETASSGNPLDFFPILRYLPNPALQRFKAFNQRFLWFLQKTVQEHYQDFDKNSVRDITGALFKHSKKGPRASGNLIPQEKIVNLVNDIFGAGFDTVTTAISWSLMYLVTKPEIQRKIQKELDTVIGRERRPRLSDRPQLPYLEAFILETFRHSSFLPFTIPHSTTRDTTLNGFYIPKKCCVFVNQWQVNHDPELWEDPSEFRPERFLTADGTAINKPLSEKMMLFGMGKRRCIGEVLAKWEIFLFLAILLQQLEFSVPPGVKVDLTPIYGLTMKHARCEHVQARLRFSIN
Description: Inhibition of CYP1A2 at < 25 uM. The data set is classed as ADME.

Data set [13] can be described thus: Volume of distribution at steady state in Wistar rat at 1 mg/kg, iv. Format: ADME, organism-based. Also on record: dose 1 mg/kg, route intravenous. The conditions noted are these: in vivo, read-out: Vdss. In a few lines:
as §2

The nature of data set [14]: Stability in human hepatic microsomes assessed as compound turnover at 5 uM incubated for 30 mins in presence of NADPH. The data set is classed as ADME. The conditions noted are these: liver microsomes, read-out: Drug degradation. Summed up:
(§3)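 Rat or human hepatic microsomes (1 mg/mL) with NADPH, test compound 5 µM, 30 min at 37 °C; readout is % turnover of parent.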

Data set [15] is described as follows: Cmax in Wistar rat at 10 mg/kg, po. Also on record: dose 10 mg/kg, route oral. The conditions noted are these: in vivo. Format: ADME, organism-based. Summed up: as §2
Data set [16] can be described thus: Half life in beagle dog at 1 mg/kg, iv. Also on record: dose 1 mg/kg, route intravenous. Format: ADME, organism-based, Canis lupus familiaris. The conditions noted are these: in vivo. Summed up:
as §1

A short description of data set [17]: AUC in Wistar rat at 10 mg/kg, po. Format: ADME, organism-based. Also noted: dose 10 mg/kg, route oral. The conditions noted are these: plasma. Summed up:
as §2

The target of data set [18] is RAF proto-oncogene serine/threonine-protein kinase (Homo sapiens, UniProt P04049). Description: Inhibition of c-Raf.
RAF proto-oncogene serine/threonine-protein kinase, sequence (P04049 whole entry): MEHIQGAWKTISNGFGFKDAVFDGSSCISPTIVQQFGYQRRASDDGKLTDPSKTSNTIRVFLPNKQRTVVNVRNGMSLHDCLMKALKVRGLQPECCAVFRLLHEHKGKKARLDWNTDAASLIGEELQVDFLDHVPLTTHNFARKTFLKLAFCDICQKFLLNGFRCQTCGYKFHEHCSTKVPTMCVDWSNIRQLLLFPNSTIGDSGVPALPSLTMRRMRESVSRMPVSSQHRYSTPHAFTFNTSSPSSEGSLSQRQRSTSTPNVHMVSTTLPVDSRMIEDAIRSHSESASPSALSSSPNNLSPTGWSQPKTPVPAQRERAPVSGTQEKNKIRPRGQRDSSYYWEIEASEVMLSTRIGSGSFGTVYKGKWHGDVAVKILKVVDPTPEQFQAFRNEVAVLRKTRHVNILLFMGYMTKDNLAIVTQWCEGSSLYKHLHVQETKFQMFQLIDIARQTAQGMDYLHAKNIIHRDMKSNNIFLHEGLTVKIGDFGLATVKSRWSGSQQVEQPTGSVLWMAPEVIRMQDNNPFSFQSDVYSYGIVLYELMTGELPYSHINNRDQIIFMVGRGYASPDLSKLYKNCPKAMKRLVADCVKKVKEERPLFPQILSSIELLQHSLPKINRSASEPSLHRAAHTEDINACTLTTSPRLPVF
Data set [19] in a line: Stability in rat hepatic microsomes assessed as compound turnover at 5 uM incubated for 30 mins in presence of NADPH. Format: ADME. The conditions noted are these: liver microsomes, read-out: Drug degradation. Summed up:
as §3
Background: Liver microsomes are a subcellular fraction often used to study metabolism.

The nature of data set [20]: Volume of distribution at steady state in beagle dog at 1 mg/kg, iv. The data set is classed as ADME, organism-based, Canis lupus familiaris. Also on record: dose 1 mg/kg, route intravenous. The conditions noted are these: in vivo, read-out: Vdss. Summed up: as §1
Data set [21] is described as follows: Half life in Wistar rat at 1 mg/kg, iv. Format: ADME, organism-based. Also on record: dose 1 mg/kg, route intravenous. The conditions noted are these: in vivo. In a few lines:
as §2

Data set [22] is described as follows: Clearance in Wistar rat at 1 mg/kg, iv. The data set is classed as ADME, organism-based. Also noted: dose 1 mg/kg, route intravenous. The conditions noted are these: in vivo. Summed up:
as §2

Data set [23] can be described thus: AUC in beagle dog at 1 mg/kg, iv. Also noted: dose 1 mg/kg, route intravenous. The data set is classed as ADME, organism-based, Canis lupus familiaris. The conditions noted are these: plasma. Summed up: as §1
A further data set concerns the target Cytochrome P450 2C19 (Homo sapiens, UniProt P33261). Put plainly: Inhibition of CYP2C19 at < 25 uM. The data set is classed as ADME.
A short description of data set [24]: Clearance in beagle dog at 1 mg/kg, iv. The data set is classed as ADME, organism-based, Canis lupus familiaris. Also on record: dose 1 mg/kg, route intravenous. The conditions noted are these: in vivo. Summed up:
as §1

The target of another data set is Cytochrome P450 2D6 (Homo sapiens, UniProt P10635). Put plainly: Inhibition of CYP2D6 at < 25 uM. The data set is classed as ADME.
Cytochrome P450 2D6, sequence (P10635 whole entry): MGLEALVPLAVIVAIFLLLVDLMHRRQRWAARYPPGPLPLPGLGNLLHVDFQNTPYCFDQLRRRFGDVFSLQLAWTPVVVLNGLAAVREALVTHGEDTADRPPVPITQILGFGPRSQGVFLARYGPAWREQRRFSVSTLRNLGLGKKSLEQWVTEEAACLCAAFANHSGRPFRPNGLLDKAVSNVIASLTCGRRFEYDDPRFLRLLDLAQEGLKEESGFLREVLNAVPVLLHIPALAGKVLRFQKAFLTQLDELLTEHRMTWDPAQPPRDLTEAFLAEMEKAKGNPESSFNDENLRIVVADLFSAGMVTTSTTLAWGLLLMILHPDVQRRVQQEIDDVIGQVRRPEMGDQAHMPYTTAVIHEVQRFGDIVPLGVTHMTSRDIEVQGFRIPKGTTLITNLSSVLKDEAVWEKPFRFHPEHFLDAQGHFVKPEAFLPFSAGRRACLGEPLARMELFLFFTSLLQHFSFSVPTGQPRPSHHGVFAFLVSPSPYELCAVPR
The next data set in a line: in vitro. The conditions noted are these: human, Caco-2.

pIC50: −log10 of the molar value.

Cytochrome P450 2C19, sequence (P33261 whole entry): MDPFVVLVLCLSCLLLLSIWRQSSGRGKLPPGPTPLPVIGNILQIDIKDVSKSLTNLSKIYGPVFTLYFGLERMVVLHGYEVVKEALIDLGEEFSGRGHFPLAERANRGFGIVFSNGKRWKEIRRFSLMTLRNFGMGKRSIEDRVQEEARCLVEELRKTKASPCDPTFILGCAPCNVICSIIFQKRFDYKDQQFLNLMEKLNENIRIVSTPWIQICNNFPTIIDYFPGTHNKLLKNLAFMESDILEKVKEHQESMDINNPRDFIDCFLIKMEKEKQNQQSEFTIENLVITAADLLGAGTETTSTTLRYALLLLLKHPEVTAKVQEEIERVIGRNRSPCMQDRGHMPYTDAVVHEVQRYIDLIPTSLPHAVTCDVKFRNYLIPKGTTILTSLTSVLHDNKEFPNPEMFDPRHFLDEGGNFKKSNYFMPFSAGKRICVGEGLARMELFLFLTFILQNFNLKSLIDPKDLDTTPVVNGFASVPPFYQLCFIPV
Cytochrome P450 3A4, sequence (P08684 whole entry): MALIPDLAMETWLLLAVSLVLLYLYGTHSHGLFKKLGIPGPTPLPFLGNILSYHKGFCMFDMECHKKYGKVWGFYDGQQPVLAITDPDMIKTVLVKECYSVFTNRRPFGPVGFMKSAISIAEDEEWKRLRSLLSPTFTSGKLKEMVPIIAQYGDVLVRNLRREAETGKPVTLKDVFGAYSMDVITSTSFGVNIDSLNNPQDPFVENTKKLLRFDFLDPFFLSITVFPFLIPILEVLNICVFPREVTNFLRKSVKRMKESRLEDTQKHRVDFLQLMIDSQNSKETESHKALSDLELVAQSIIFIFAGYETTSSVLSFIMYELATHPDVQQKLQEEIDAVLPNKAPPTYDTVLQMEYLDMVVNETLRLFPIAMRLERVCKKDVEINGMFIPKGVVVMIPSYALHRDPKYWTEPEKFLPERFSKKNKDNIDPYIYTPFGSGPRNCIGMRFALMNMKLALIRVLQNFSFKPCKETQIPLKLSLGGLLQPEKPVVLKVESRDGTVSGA

As to `Cc1ccc(C(=O)NC2CC2)cc1-c1ccc2c(N3CCCCC3)noc2c1`, the pIC50 in the data set on Blood is 7.01.

In the data set on Blood, `Cc1c(F)cc(C(=O)NC2CC2)cc1-c1ccn2c(C(C)(C)N)nnc2c1` gave a pIC50 of 6.75.

In the data set with Blood, `Cc1c(F)cc(C(=O)NC2CC2)cc1-c1ccn2c(-c3ccccc3Cl)nnc2c1` gave a pIC50 of 8.14.

The compound `Cc1ccc(C(=O)NC2CC2)cc1-c1ccn2c(C3(C)CC3)nnc2c1` showed a pIC50 with Blood of 6.63.

`Cc1ccc(C(=O)NC2CC2)cc1-c1ccn2c(C(C)C)nnc2c1` gave a negative-log IC50 (pIC50) in the data set on Blood of 7.38.

The compound `Cc1c(F)cc(C(=O)NC2CC2)cc1-c1c(F)cn2c(C(C)C)nnc2c1F` had a pIC50 with Blood of 6.33.

`Cc1ccc(C(=O)NC2CC2)cc1-c1ccn2c(-c3ccncc3Cl)nnc2c1` gave a negative logarithm of the IC50 (pIC50) with Blood of 6.52.

Take `CC(C)(C)c1nnc2ccc(Sc3ccc(F)cc3F)cn12`: in the data set on Blood, the negative logarithm of the IC50 (pIC50) was 6.84.

Regarding `Cc1c(F)cc(C(=O)NC2CC2)cc1-c1ccn2c(C(C)(C)N(C)C)nnc2c1`, in the data set on Blood, the pIC50 was 7.08.

For `Cc1c(F)cc(C(=O)NC2CC2)cc1-c1ccn2c(C3CCOCC3)nnc2c1`, the pIC50 with Blood is 6.39.

For `Cc1c(F)cc(C(=O)NC2CC2)cc1-c1c(F)cn2c(-c3ccncc3Cl)nnc2c1F`, the pIC50 in the data set on Blood is less than 5.30.

In the data set on Blood, `Cc1c(F)cc(C(=O)NC2CC2)cc1-c1ccn2c(C(C)C)nnc2c1` had a pIC50 of 6.94.

On to `Cc1c(F)cc(C(=O)NC2CC2)cc1-c1ccn2c(C3CCC3)nnc2c1`, for which the negative logarithm of the IC50 (pIC50) with Blood is 6.26.

As for `Cc1c(F)cc(C(=O)NC2CC2)cc1-c1c(F)cn2c(C(C)(C)N)nnc2c1F`, in the data set with Blood, the negative logarithm of the IC50 (pIC50) was 6.09.

As to `Cc1c(F)cc(C(=O)NC2CC2)cc1-c1ccn2c(C3(C)CC3)nnc2c1`, the pIC50 in the data set with Blood is 6.93.

For `Cc1ccc(C(=O)NC2CC2)cc1-c1ccn2c(C(C)(C)C)nnc2c1`, the AUC in [1] is 1260 ng·h/mL; in data set [2] it was 2120 ng·h/mL; in [17], 19400 ng·h/mL; in [23], 1690 ng·h/mL. Also, the values for the bioavailability in data set [3] and in data set [4] were 93% and 75%, respectively. For the same compound, in [5], the Papp B→A at 12.5 µM was 18 ×10⁻⁶ cm/s. Also, the negative logarithm of the IC50 (pIC50) in the data set with Blood was 7.52; in [18], 5.49. Moreover, the figures for the fraction unbound in data set [6] and in data set [9] were 0.39 and 0.42, respectively. In the data set with Rattus norvegicus [7], the ED50 turned out to be 0.26 mg/kg. Further, the Activity in the data set with CHO [8] is listed as 50%; with CHO [10], “Non-toxic”. For the same compound, in the data set with Rattus norvegicus [11], the inhibition in vivo at 3 mg/kg was 60%. Besides, the “inhibition (INH)” value against Cytochrome P450 2C9, against Cytochrome P450 3A4, on Cytochrome P450 1A2, against Cytochrome P450 2C19 and against Cytochrome P450 2D6 was “Not Active” each time. For the same compound, the Cmax in [12] is 215 ng/mL; in [15] it was 2600 ng/mL. Moreover, the results for the Vd in [13] and in data set [20] were 2 L/kg and 1.7 L/kg, respectively. In addition, the metabolised at 0.5 h, 5 µM in data set [14] and in data set [19] was less than 5% in each case. The half-life in [16] was 2.5 h; in data set [21], 3.4 h. For the same compound, the results for the clearance in [22] and in data set [24] were 7.8 mL/min/kg and 9.9 mL/min/kg, respectively. Moreover, the apical-to-basolateral permeability (Papp A→B) at 12.5 µM in “in vitro” is 15 ×10⁻⁶ cm/s.

As usually defined, the pIC50 is −log10 of the IC50, conventionally taken in molar units. The low end stands for a large IC50, the high end for a small IC50. As usually defined, the AUC is concentration integrated over time. As usually defined, the bioavailability is the share of a dose that reaches the circulation, judged against a reference dose that is usually intravenous. Read a high bioavailability as good availability. For orientation: ED50 means the midpoint of the dose-response relation. The low end stands for greater potency, the high end for weaker potency. Broadly, the inhibition in vivo is the change of the read-out against control, counted positive when it falls. The Cmax is the highest concentration seen after dosing. Usually half-life stands for the time needed for the level to fall by half in the phase considered. A lower half-life goes with rapid decline. Broadly, the clearance is a measure of how efficiently the substance is removed, as volume per time. A high value points to efficient removal. Broadly, the Papp A→B is how fast a substance crosses the layer from the apical side. Lower therefore signals slow passage.

These data come from ChEMBL document CHEMBL2086331, “Novel triazolopyridylbenzamides as potent and selective p38α inhibitors” (Bioorg Med Chem Lett, 2012).
